Measured values of several laboratories.
Compare with care: the assays were run in different laboratories.
Target: Mitogen-activated protein kinase kinase kinase 5 (MAP3K5, Homo sapiens, UniProt Q99683)
Sequence (Q99683 1-1374, as in one of the studies): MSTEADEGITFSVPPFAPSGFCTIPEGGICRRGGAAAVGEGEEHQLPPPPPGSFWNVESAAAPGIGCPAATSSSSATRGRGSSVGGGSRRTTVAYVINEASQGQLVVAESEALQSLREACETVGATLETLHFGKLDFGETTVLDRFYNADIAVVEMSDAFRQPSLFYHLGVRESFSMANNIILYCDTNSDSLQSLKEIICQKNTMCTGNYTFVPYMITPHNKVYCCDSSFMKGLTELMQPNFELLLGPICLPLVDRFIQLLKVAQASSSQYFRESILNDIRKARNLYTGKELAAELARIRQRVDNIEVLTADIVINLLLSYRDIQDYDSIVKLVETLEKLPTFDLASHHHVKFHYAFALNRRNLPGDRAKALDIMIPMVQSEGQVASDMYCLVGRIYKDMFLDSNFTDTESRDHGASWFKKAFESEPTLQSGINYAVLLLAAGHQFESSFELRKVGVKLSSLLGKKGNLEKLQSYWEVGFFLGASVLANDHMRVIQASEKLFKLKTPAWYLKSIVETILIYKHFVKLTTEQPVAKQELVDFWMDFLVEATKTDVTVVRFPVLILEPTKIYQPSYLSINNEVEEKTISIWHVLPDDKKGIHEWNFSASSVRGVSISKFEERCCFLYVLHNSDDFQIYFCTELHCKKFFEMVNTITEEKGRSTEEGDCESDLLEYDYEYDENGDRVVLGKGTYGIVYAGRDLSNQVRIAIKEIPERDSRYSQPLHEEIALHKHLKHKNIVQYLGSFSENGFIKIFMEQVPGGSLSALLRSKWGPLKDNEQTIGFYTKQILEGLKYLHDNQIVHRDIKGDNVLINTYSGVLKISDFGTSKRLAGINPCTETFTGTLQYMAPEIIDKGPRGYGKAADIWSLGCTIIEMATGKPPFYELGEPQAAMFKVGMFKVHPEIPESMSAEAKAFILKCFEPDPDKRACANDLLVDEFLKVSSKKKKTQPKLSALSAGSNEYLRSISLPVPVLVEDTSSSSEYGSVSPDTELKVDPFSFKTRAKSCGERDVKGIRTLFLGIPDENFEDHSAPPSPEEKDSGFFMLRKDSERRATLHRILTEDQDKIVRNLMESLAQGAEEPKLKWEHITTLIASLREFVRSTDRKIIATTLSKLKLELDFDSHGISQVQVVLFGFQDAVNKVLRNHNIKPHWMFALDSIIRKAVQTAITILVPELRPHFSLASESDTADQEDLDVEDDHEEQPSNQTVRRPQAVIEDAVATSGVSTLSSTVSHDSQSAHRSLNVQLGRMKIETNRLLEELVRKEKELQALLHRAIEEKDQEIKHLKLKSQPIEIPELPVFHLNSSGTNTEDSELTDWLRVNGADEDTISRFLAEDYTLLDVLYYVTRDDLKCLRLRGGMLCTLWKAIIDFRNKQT

| Structure (SMILES) | observed | technique | tested at | remaining binding |
| --- | --- | --- | --- | --- |
| Cc1cc(C)c(-n2ccn3nc(-c4cccnc4)cc23)cc1NC(=O)c1cc(C#N)cc(S(F)(F)(F)(F)F)c1 | cell-free assay | competition with immobilised ligand | 0.1 µM | 100% |
| Cc1cnn2ncc(-c3ccnc(N(C)C)n3)c2c1 | binding | – | 1 µM | 100% |
| CCN1CCN(Cc2ccc(C(=O)Nc3ccc(C)c(Oc4ccc5c(c4)CC(=O)N5)c3)cc2C(F)(F)F)CC1 | binding | competition with immobilised ligand | 1 µM | 100% |
| O=C(c1ccc(Nc2ncc(Cl)c(-c3ccc(Cl)s3)n2)cc1)N1CCC(N2CCCC2)CC1 | binding | competition with immobilised ligand | 1 µM | 100% |
| Nc1ncc2c(n1)-c1c([nH]c3ccc(C#CC4CC4)cc13)CCCC2 | binding | competition with immobilised ligand | 1 µM | 100% |
| C[C@@H](c1ccc(-n2cnc3c(N)ncnc32)cc1)N1CCc2nn(C)c(Cc3ccccc3)c2C1=O | binding | competition with immobilised ligand | 0.1 µM | 95% |
| Cn1cc(Cl)c2c(Oc3c(F)cc(Nc4cc(Cl)nc(N)n4)cc3F)ccnc21 | cell-free assay | competition with immobilised ligand | 0.1 µM | 97% |
| O=C(c1ccc(Nc2nccc(-c3cc4ccccc4s3)n2)cc1)N1CCC(N2CCCC2)CC1 | binding | competition with immobilised ligand | 1 µM | 100% |
| N[C@H]1CCN(c2nccc(-c3cnn4ncccc34)n2)C1 | binding | – | 1 µM | 99% |
| COc1cnc(Nc2cccc(S(N)(=O)=O)c2)nc1N1CCN(c2ccccc2)C(=O)C1 | binding | competition with immobilised ligand | 1 µM | 100% |
| CC1CCCN1c1nccc(-c2cnn3ncccc23)n1 (stereo not drawn) | binding | – | 1 µM | 79% |
| CNC(=O)Nc1ccc2c(c1)CC[C@@]21OC(=O)N(CC(=O)N(Cc2ccc(F)cc2)[C@@H](C)C(F)(F)F)C1=O | cell-free assay | competition with immobilised ligand | 1 µM | 94% |
| CN(C)c1ncc(F)c(-c2cnn3ncccc23)n1 | binding | – | 1 µM | 100% |
| O=C(NCC1CCOCC1)c1n[nH]cc1NC(=O)c1c(F)cccc1F | binding | competition with immobilised ligand | 1 µM | 87% |
| O=C(O)[C@@H]1[C@@H](Cn2nnc3ccccc3c2=O)CC[C@H]1C(=O)c1ccc(OCCC2CCOCC2)cc1 | cell-free assay | competition with immobilised ligand | 1 µM | 94% |
| COc1ccnn2ncc(-c3ccnc(N(C)C)n3)c12 | binding | – | 1 µM | 100% |
| O=C(Nc1ccc(Oc2ccc(F)cc2)cc1)N1CCc2ncccc2[C@H]1c1ccc(F)cc1 | cell-free assay | competition with immobilised ligand | 1 µM | 87% |
| FC(F)(F)Oc1cccc(-c2cnc3ccc(-c4ccncc4)nn23)c1 | cell-free assay | competition with immobilised ligand | 5 µM | 100% |
| O=C(NCCCN1CCOCC1)c1ccc(Nc2nccc(-c3cc4ccccc4s3)n2)cc1 | binding | competition with immobilised ligand | 1 µM | 100% |
| CN(CCCC(F)(F)F)c1nccc(-c2cnn3ncccc23)n1 | binding | – | 1 µM | 76% |
| N#Cc1ccc(Nc2ccc3[nH]c(=O)[nH]c3c2)c(Cl)c1 | cell-free assay | competition with immobilised ligand | 1 µM | 90% |
